ChEMBL document CHEMBL3421533, “The Discovery of Orally Bioavailable Tyrosine Threonine Kinase (TTK) Inhibitors: 3-(4-(heterocyclyl)phenyl)-1H-indazole-5-carboxamides as Anticancer Agents” (J Med Chem, 2015)

Key:
[1] = Cytotoxicity against human TOV21G cells after 5 days by sulforhodamine B assay; type: functional; conditions: 120 h
Outline: (§1)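 Cancer lines were seeded at 800–6000 cells per well according to growth rate, 24 h before compound overlay. After culture, cells were fixed in situ and stained with sulforhodamine B. GI50 values were derived by curve fitting.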

Cytochrome P450 3A4 = Cytochrome P450 3A4 (Homo sapiens, UniProt P08684); assay: Inhibition of human CYP3A4 using BFC as substrate preincubated for 10 mins followed by enzyme/substrate addition measured after 30 mins by fluorescence assay; type: ADME
SK-MEL-28 = assay: Cytotoxicity against human SK-MEL-28 cells after 5 days by sulforhodamine B assay; type: functional; conditions: SK-MEL-28, 120 h; outline: as §1
[2] = AUCinfinity in athymic CD1 nude mouse at 10 mg/kg, po by LC-MS/MS analysis; type: ADME, organism-based, Plasma; design: time infinity, dose 10 mg/kg, route oral; conditions: athymic CD1 nude, plasma
SW48 = assay: Cytotoxicity against human SW48 cells after 5 days by sulforhodamine B assay; type: functional; conditions: SW48, 120 h; outline: as §1
A2780 = assay: Cytotoxicity against human A2780 cells after 5 days by sulforhodamine B assay; type: functional; conditions: A2780, 120 h; outline: as §1
SK-MEL-5 = assay: Cytotoxicity against human SK-MEL-5 cells after 5 days by sulforhodamine B assay; type: functional; conditions: SK-MEL-5, 120 h; outline: as §1
[3] = target: Mitogen-activated protein kinase 10 (Homo sapiens, UniProt P53779); assay: Inhibition of human JNK3 by millipore radiometric assay
Outline: (§2)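 Radiometric profiling against a 278-kinase panel was done with ATP at Km. Half-maximal inhibitory concentrations were then determined for the kinases most inhibited.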

[4] = target: T1, Dual specificity protein kinase TTK (Homo sapiens, UniProt P33981); assay: Inhibition of TTK (unknown origin) transfected in human HCT116 cells after 4 hrs by near infrared imager analysis; type: cell-based, HCT-116
T1 sequence (P33981 whole entry): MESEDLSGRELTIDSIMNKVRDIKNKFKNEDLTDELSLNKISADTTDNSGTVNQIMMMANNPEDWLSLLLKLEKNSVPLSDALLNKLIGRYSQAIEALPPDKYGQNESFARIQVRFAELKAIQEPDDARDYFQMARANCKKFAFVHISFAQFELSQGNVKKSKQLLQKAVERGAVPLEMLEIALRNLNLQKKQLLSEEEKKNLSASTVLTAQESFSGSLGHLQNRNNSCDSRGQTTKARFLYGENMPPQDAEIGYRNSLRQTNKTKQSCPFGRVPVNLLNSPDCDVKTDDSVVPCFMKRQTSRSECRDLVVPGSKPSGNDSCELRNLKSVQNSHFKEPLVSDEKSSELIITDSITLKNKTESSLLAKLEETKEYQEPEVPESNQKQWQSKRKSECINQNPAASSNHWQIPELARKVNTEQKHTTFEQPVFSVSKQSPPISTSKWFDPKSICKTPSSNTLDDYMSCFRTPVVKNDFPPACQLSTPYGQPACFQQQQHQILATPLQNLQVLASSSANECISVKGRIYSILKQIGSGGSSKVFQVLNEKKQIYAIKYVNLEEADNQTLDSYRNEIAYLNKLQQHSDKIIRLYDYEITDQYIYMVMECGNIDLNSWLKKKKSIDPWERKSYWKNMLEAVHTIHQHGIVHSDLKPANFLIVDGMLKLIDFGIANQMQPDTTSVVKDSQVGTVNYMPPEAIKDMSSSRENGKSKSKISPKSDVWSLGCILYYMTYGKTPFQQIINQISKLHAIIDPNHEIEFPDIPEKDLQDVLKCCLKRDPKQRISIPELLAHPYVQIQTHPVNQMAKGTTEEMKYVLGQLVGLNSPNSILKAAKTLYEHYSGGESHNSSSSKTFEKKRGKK
Outline: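 HCT116 cells transfected with wild-type TTK were arrested with nocodazole (200 ng/mL, 17 h). They were pretreated with MG132 (15 μM, 30 min), then exposed to compound or DMSO for 4 h. Blots were probed for phospho-TTK (Thr12/Ser15), phospho-Aurora A (Thr288)/B (Thr232), TTK and GAPDH. Bands were quantified by near-infrared imaging, and EC50 was fitted.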

[5] = target: Serine/threonine-protein kinase PLK4 (Homo sapiens, UniProt O00444); assay: Inhibition of PLK4 (unknown origin) by indirect ELISA detection system
[6] = AUCinfinity in Sprague-Dawley rat at 1 mg/kg, iv by LC-MS/MS analysis; type: ADME, organism-based; design: time infinity, dose 1 mg/kg, route intravenous; conditions: plasma
[7] = Clearance in Sprague-Dawley rat at 1 mg/kg, iv by LC-MS/MS analysis; type: ADME, organism-based; design: dose 1 mg/kg, route intravenous; conditions: in vivo
[8] = target: Mast/stem cell growth factor receptor Kit (Homo sapiens, UniProt P10721); assay: Inhibition of human cKit by millipore radiometric assay; outline: as §2
[9] = Cytotoxicity against human OV90 cells after 5 days by sulforhodamine B assay; type: functional; conditions: OV-90, 120 h; outline: as §1
[10] = target: Mitogen-activated protein kinase 1 (Homo sapiens, UniProt P28482); assay: Inhibition of human MAPK1 by millipore radiometric assay; outline: as §2
[11] = Cytotoxicity against human SKOV3 cells after 5 days by sulforhodamine B assay; type: functional; conditions: SK-OV-3, 120 h; outline: as §1
Mus musculus = assay: Toxicity in po dosed CD-1 nude mouse assessed as signs of overt toxicity administered as qd for 21 days; type: organism-based; conditions: in vivo, 504 h
Outline: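 Female nude mice bearing subcutaneous tumors (80–120 mm³ at randomization) received vehicle (10% NMP/40% PEG400/50% water) or compound by daily oral dosing for 21 days. Doses were the MTD and ~2/3 MTD. Body weight and tumor volume were measured three times weekly. The MTD criterion (n = 3) was no body-weight loss over 20% and not moribund.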

SW-620 = assay: Cytotoxicity against human SW620 cells after 5 days by sulforhodamine B assay; type: functional; conditions: SW-620, 120 h; outline: as §1
[12] = target: T1, Dual specificity protein kinase TTK; assay: Inhibition of amino terminal GST-fused full length human TTK using His6-SUMO-TTK-N as substrate preincubated for 15 mins prior to ATP addition by indirect ELISA detection system
[13] = Toxicity in po dosed athymic CD1 nude mouse assessed as body weight loss in excess 20% and deemed moribund administered as qd for 21 days measured 3 times per week during compound dosing; type: organism-based; conditions: in vivo
[14] = target: Maternal embryonic leucine zipper kinase (Homo sapiens, UniProt Q14680); assay: Inhibition of human MELK by millipore radiometric assay; outline: as §2
[15] = Half life in human liver microsomes at 1 uM by LC-MS analysis; type: ADME
[16] = Half life in mouse liver microsomes at 1 uM by LC-MS analysis; type: ADME; conditions: liver microsomes
[17] = target: Proto-oncogene tyrosine-protein kinase receptor Ret (Homo sapiens, UniProt P07949, V804L); assay: Inhibition of human Ret V804L mutant by millipore radiometric assay; outline: as §2
Proto-oncogene tyrosine-protein kinase receptor Ret, sequence (P07949 29-1114 V804L limits assumed): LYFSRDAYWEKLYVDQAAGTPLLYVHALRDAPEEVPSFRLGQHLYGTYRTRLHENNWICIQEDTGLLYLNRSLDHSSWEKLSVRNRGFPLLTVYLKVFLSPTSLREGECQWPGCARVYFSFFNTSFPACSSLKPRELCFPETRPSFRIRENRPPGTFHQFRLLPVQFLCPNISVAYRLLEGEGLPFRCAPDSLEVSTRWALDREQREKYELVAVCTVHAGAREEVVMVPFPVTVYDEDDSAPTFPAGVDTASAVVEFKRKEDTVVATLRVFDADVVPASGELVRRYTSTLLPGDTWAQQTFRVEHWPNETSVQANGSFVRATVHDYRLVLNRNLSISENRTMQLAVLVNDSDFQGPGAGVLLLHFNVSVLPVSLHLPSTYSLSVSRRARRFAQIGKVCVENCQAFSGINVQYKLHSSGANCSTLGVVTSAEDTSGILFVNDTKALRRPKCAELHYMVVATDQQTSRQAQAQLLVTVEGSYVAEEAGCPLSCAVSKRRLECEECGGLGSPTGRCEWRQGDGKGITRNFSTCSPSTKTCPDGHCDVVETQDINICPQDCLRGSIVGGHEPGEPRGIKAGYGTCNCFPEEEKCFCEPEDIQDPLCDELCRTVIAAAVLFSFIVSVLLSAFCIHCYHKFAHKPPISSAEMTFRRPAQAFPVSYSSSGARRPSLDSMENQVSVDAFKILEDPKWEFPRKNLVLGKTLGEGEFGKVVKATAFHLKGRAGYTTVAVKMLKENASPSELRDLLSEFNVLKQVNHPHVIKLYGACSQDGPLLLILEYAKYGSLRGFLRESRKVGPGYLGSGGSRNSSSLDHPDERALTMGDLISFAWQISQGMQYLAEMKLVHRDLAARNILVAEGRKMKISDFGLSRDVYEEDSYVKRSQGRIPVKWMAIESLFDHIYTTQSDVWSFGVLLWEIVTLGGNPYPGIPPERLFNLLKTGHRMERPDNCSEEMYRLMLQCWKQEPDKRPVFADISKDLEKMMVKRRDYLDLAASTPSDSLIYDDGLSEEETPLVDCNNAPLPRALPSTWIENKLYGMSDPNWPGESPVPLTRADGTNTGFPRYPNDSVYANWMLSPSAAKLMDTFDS

Cytochrome P450 3A4, sequence (P08684 whole entry): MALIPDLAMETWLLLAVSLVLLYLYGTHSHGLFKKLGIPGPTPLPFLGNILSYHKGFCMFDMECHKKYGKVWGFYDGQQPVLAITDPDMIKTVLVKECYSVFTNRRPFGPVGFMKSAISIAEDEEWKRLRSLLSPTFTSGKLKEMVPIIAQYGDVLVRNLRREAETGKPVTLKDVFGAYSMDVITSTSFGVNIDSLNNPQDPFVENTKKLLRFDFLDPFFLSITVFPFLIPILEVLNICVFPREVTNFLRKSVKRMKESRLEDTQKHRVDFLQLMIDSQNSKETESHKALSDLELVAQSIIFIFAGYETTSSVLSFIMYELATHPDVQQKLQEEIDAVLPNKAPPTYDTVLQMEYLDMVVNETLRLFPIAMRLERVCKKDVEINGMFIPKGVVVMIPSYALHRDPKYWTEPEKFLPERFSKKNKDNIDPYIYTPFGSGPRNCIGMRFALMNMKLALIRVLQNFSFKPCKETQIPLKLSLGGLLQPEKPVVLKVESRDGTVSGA
Maternal embryonic leucine zipper kinase, sequence (Q14680 whole entry): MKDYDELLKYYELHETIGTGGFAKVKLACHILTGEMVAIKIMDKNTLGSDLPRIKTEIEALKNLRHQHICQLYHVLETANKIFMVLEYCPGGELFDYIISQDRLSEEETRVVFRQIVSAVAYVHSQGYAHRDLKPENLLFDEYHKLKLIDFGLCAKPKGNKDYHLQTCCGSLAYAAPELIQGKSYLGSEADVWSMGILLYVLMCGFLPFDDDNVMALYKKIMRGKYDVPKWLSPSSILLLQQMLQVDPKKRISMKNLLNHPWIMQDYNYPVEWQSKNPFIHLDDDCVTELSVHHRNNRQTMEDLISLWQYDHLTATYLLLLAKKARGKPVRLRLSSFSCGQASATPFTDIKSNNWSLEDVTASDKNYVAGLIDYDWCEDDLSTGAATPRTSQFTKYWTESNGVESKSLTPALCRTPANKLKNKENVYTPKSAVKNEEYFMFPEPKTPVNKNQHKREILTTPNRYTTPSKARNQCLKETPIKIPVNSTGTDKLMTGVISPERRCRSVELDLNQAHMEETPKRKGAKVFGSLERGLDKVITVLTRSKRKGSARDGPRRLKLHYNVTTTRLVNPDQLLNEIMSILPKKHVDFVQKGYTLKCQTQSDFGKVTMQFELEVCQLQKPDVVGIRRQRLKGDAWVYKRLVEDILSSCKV
Mitogen-activated protein kinase 1, sequence (P28482 whole entry): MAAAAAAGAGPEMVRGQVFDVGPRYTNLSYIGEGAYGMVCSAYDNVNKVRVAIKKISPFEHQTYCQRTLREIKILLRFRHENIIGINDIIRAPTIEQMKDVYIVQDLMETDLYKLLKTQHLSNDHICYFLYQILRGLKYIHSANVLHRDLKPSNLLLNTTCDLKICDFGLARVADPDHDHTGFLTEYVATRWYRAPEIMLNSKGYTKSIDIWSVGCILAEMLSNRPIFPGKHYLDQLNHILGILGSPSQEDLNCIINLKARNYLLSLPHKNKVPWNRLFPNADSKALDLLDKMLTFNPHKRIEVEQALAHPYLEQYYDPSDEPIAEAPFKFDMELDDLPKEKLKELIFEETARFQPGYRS
Mitogen-activated protein kinase 10, sequence (P53779 whole entry): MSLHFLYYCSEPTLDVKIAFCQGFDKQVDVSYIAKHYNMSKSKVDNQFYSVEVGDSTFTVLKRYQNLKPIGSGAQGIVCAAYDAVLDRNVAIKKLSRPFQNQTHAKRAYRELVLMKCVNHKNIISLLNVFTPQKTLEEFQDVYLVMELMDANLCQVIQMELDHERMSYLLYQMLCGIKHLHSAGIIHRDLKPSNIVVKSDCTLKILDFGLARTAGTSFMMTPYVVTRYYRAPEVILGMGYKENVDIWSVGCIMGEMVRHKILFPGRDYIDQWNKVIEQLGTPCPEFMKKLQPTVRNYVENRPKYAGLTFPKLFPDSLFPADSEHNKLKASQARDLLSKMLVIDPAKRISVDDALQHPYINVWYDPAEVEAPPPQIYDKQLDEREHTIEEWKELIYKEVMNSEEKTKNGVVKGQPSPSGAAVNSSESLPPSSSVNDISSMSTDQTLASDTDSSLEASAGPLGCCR
Mast/stem cell growth factor receptor Kit, sequence (P10721 whole entry): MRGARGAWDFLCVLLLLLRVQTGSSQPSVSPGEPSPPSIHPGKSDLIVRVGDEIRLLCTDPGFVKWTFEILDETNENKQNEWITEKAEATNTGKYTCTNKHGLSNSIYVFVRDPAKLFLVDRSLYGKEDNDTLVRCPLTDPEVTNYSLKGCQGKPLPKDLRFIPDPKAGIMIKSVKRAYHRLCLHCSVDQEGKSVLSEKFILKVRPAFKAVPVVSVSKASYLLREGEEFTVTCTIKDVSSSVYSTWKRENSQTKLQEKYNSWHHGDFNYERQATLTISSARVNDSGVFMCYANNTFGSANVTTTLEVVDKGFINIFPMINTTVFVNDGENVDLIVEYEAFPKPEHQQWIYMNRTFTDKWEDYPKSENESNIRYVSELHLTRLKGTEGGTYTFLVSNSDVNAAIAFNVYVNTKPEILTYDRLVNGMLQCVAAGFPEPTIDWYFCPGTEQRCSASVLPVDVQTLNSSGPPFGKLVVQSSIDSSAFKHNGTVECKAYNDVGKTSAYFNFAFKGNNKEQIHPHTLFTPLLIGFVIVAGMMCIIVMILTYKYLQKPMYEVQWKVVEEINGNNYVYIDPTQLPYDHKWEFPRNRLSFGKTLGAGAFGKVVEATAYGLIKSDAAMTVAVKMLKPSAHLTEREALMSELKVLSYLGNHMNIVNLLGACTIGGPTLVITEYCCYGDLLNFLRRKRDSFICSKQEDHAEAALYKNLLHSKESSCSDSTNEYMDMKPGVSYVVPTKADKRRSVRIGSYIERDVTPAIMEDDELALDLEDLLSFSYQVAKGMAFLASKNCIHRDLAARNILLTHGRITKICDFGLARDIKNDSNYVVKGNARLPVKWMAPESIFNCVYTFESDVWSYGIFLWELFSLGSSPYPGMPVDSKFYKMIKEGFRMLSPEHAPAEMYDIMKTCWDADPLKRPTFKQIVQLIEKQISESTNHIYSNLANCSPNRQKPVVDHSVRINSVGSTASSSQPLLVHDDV
Serine/threonine-protein kinase PLK4, sequence (O00444 whole entry): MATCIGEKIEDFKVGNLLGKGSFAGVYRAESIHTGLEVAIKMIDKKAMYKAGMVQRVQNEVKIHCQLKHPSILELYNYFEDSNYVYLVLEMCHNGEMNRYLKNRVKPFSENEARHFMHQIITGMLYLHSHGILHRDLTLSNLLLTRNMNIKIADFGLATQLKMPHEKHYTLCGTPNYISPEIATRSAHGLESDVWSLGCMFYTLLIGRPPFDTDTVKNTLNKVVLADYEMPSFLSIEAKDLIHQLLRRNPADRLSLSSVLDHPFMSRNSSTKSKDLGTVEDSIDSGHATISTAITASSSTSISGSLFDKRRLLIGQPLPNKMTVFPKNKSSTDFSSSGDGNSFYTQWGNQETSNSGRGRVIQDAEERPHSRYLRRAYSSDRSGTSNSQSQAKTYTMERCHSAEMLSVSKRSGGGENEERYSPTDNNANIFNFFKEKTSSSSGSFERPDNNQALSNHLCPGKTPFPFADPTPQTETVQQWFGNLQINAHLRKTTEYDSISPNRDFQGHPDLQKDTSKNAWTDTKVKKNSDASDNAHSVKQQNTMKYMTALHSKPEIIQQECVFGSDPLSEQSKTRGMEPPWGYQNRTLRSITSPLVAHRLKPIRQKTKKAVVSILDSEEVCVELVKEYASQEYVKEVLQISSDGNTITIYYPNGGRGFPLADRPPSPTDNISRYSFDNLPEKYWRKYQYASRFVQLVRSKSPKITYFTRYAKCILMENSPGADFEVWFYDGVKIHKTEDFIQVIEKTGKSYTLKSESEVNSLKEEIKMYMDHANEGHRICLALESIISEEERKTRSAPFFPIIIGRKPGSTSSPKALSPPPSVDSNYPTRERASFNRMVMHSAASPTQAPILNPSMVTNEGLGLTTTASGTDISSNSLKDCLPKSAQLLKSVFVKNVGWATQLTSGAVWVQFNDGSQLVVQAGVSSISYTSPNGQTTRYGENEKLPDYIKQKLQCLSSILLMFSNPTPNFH

O=C(N[C@@H](c1ccccn1)C1CC1)c1ccc2[nH]nc(-c3ccc(N4[C@H]5CC[C@H]4CC(O)C5)cc3)c2c1 (stereo in doubt; 75)
GI50 [1]: 16 nM
IC50 (Cytochrome P450 3A4): 1300 nM
GI50 (SK-MEL-28): 210 nM
AUC(0-inf) [2]: 3000 ng·h/mL
GI50 (SW48): 19 nM
GI50 (A2780): 20 nM
GI50 (SK-MEL-5): 20 nM
IC50 [3]: 68 nM
EC50 [4]: 14 nM
IC50 [5]: 130 nM
AUC(0-inf) [6]: 250 ng·h/mL
clearance [7]: 66 mL/min/kg
IC50 [8]: > 30000 nM
GI50 [9]: 30 nM
IC50 [10]: 320 nM
GI50 [11]: 17 nM
Activity (Mus musculus): Non-toxic
GI50 (SW-620): 30 nM
IC50 [12]: 3.1 nM
MTD at 504 h [13]: 35 mg/kg
IC50 [14]: 160 nM
half-life at 1 µM [15]: > 1 h
half-life at 1 µM [16]: > 1 h
IC50 [17]: 250 nM
